The text below walks through data of ChEMBL document CHEMBL4052823, “Extra Sugar on Vancomycin: New Analogues for Combating Multidrug-Resistant Staphylococcus aureus and Vancomycin-Resistant Enterococci” (J Med Chem, 2018).

Test [1] relates to Staphylococcus aureus. Description: Antibacterial activity against vancomycin/methicillin-susceptible Staphylococcus aureus Newman […] after 24 hrs by broth microdilution method. It counts as functional. The method in brief: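 Broth microdilution in cation-adjusted Mueller-Hinton II broth. […] Each well received ~10^5 CFU of exponential-phase bacteria and was incubated at 37 °C for 24 h. MIC was taken as the lowest concentration giving complete growth inhibition, interpreted per CLSI.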
(In general: In broth dilution the organism is exposed to a series of concentrations in liquid medium.)

Test [2] concerns Staphylococcus aureus. Description: Antibacterial activity against healthcare-associated methicillin-resistant/vancomycin-intermediate Staphylococcus aureus Mu50 after 24 hrs by broth microdilution method. The test is classed as functional. To be noted: Mu50, 24 h. In outline: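 Broth microdilution in cation-adjusted Mueller-Hinton II broth. DMSO stocks were diluted in broth and twofold serially from 128 to 0.0625 μg/mL or lower. Each well was inoculated with ~10^5 CFU of exponential-phase bacteria and incubated at 37 °C for 24 h. MIC was the lowest concentration giving complete growth inhibition, read per CLSI. Growth controls contained broth plus DMSO.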

Structures are written as SMILES. Values after ≈ are worked out from the molar mass of the structure shown.

Broadly, the MIC90 is an inhibitory concentration at the 90% level, which refers to growth in some studies and to a panel of isolates in others. Read a high MIC90 as weaker potency.

In the case of `CN[C@H](CC(C)C)C(=O)N[C@H]1C(=O)N[C@@H](CC(N)=O)C(=O)N[C@H]2C(=O)N[C@H]3C(=O)N[C@H](C(=O)N[C@H](C(=O)O)c4cc(O)c(CNCCCNC(=O)[C@H](O)[C@@H](O)[C@H](O)[C@H](O)CO)c(O)c4-c4cc3ccc4O)[C@H](O)c3ccc(c(Cl)c3)Oc3cc2cc(c3O[C@@H]2O[C@H](CO)[C@@H](O)[C@H](O)[C@H]2O[C@H]2C[C@](C)(NCc3ccc(C#C[Si](C)(C)C)cc3)[C@H](O)[C@H](C)O2)Oc2ccc(cc2Cl)[C@H]1O`, the MIC90 in the test on Staphylococcus aureus [1] worked out at 1 µg/mL (≈ 0.526 µM); against Staphylococcus aureus [2] it was 2 µg/mL (≈ 1.05 µM).
For `CN[C@H](CC(C)C)C(=O)N[C@H]1C(=O)N[C@@H](CC(N)=O)C(=O)N[C@H]2C(=O)N[C@H]3C(=O)N[C@H](C(=O)N[C@H](C(=O)O)c4cc(O)c(CNCCCNC(=O)[C@H](O)[C@@H](O)[C@H](O[C@@H]5O[C@H](CO)[C@H](O)[C@H](O)[C@H]5O)[C@H](O)CO)c(O)c4-c4cc3ccc4O)[C@H](O)c3ccc(c(Cl)c3)Oc3cc2cc(c3O[C@@H]2O[C@H](CO)[C@@H](O)[C@H](O)[C@H]2O[C@H]2C[C@](C)(NCc3ccc(-c4ccc(Cl)cc4)cc3)[C@H](O)[C@H](C)O2)Oc2ccc(cc2Cl)[C@H]1O`, the values for the MIC90 against Staphylococcus aureus [1] and in the test on Staphylococcus aureus [2] were 0.25 µg/mL (≈ 0.12 µM) and 0.5 µg/mL (≈ 0.241 µM), respectively.
The matching figures for `CN[C@H](CC(C)C)C(=O)N[C@H]1C(=O)N[C@@H](CC(N)=O)C(=O)N[C@H]2C(=O)N[C@H]3C(=O)N[C@H](C(=O)N[C@H](C(=O)O)c4cc(O)c(CNCCCNC(=O)[C@H](O)[C@@H](O)[C@H](O)[C@H](O)CO)c(O)c4-c4cc3ccc4O)[C@H](O)c3ccc(c(Cl)c3)Oc3cc2cc(c3O[C@@H]2O[C@H](CO)[C@@H](O)[C@H](O)[C@H]2O[C@H]2C[C@](C)(NCc3ccc4c(c3)OCC4)[C@H](O)[C@H](C)O2)Oc2ccc(cc2Cl)[C@H]1O`: 4 µg/mL (≈ 2.17 µM) and 8 µg/mL (≈ 4.33 µM).
For the compound `CCCCCOc1ccc(CN[C@@]2(C)C[C@H](O[C@H]3[C@H](Oc4c5cc6cc4Oc4ccc(cc4Cl)[C@@H](O)[C@@H](NC(=O)[C@@H](CC(C)C)NC)C(=O)N[C@@H](CC(N)=O)C(=O)N[C@H]6C(=O)N[C@H]4C(=O)N[C@H](C(=O)N[C@H](C(=O)O)c6cc(O)c(CNCCCNC(=O)[C@H](O)[C@@H](O)[C@H](O)[C@H](O)CO)c(O)c6-c6cc4ccc6O)[C@H](O)c4ccc(c(Cl)c4)O5)O[C@H](CO)[C@@H](O)[C@@H]3O)O[C@@H](C)[C@H]2O)cc1`, the MIC90 was 1 µg/mL (≈ 0.529 µM) in the test with Staphylococcus aureus [1] and 2 µg/mL (≈ 1.06 µM) in the test with Staphylococcus aureus [2].
On the same counts, the results for `CCCCCCCCCN[C@@]1(C)C[C@H](O[C@H]2[C@H](Oc3c4cc5cc3Oc3ccc(cc3Cl)[C@@H](O)[C@@H](NC(=O)[C@@H](CC(C)C)NC)C(=O)N[C@@H](CC(N)=O)C(=O)N[C@H]5C(=O)N[C@H]3C(=O)N[C@H](C(=O)N[C@H](C(=O)O)c5cc(O)c(CNCCO)c(O)c5-c5cc3ccc5O)[C@H](O)c3ccc(c(Cl)c3)O4)O[C@H](CO)[C@@H](O)[C@@H]2O)O[C@@H](C)[C@H]1O` are 0.12 µg/mL (≈ 0.0728 µM) and 0.5 µg/mL (≈ 0.303 µM).
The matching figures for `CCCCCCCCCCNCCN[C@@]1(C)C[C@H](O[C@H]2[C@H](Oc3c4cc5cc3Oc3ccc(cc3Cl)[C@@H](O)[C@@H](NC(=O)[C@@H](CC(C)C)NC)C(=O)N[C@@H](CC(N)=O)C(=O)N[C@H]5C(=O)N[C@H]3C(=O)N[C@H](C(=O)N[C@H](C(=O)O)c5cc(O)c(CNCCO[C@@H]6O[C@H](CO)[C@@H](O)[C@H](O)[C@H]6O)c(O)c5-c5cc3ccc5O)[C@H](O)c3ccc(c(Cl)c3)O4)O[C@H](CO)[C@@H](O)[C@@H]2O)O[C@@H](C)[C@H]1O`: 4 µg/mL (≈ 2.14 µM) and 16 µg/mL (≈ 8.57 µM).
On the same counts, the results for `CCCCCCCCCCC(=O)N[C@@]1(C)C[C@H](O[C@H]2[C@H](Oc3c4cc5cc3Oc3ccc(cc3Cl)[C@@H](O)[C@@H](NC(=O)[C@@H](CC(C)C)NC)C(=O)N[C@@H](CC(N)=O)C(=O)N[C@H]5C(=O)N[C@H]3C(=O)N[C@H](C(=O)N[C@H](C(=O)O)c5cc(O)c(CNCCCNC(=O)[C@H](O)[C@@H](O)[C@H](O)[C@H](O)CO)c(O)c5-c5cc3ccc5O)[C@H](O)c3ccc(c(Cl)c3)O4)O[C@H](CO)[C@@H](O)[C@@H]2O)O[C@@H](C)[C@H]1O` are 16 µg/mL (≈ 8.5 µM) and 32 µg/mL (≈ 17 µM).
On to `CN[C@H](CC(C)C)C(=O)N[C@H]1C(=O)N[C@@H](CC(N)=O)C(=O)N[C@H]2C(=O)N[C@H]3C(=O)N[C@H](C(=O)N[C@H](C(=O)O)c4cc(O)c(CNCCCNC(=O)[C@H](O)[C@@H](O)[C@H](O)[C@H](O)CO)c(O)c4-c4cc3ccc4O)[C@H](O)c3ccc(c(Cl)c3)Oc3cc2cc(c3O[C@@H]2O[C@H](CO)[C@@H](O)[C@H](O)[C@H]2O[C@H]2C[C@](C)(NCc3ccc(-c4ccncc4)cc3)[C@H](O)[C@H](C)O2)Oc2ccc(cc2Cl)[C@H]1O`, for which the MIC90 stood at 1 µg/mL (≈ 0.532 µM) in the test with Staphylococcus aureus [1] and 4 µg/mL (≈ 2.13 µM) with Staphylococcus aureus [2].
Consider `CN[C@H](CC(C)C)C(=O)N[C@H]1C(=O)N[C@@H](CC(N)=O)C(=O)N[C@H]2C(=O)N[C@H]3C(=O)N[C@H](C(=O)N[C@H](C(=O)O)c4cc(O)c(CNCCCNC(=O)[C@H](O)[C@@H](O)[C@H](O)[C@H](O)CO)c(O)c4-c4cc3ccc4O)[C@H](O)c3ccc(c(Cl)c3)Oc3cc2cc(c3O[C@@H]2O[C@H](CO)[C@@H](O)[C@H](O)[C@H]2O[C@H]2C[C@](C)(NCc3ccc4ccccc4c3)[C@H](O)[C@H](C)O2)Oc2ccc(cc2Cl)[C@H]1O`, for which the MIC90 in the test on Staphylococcus aureus [1] worked out at 1 µg/mL (≈ 0.539 µM); in the test on Staphylococcus aureus [2] it was 4 µg/mL (≈ 2.16 µM).
In the case of `CCCCCCCCCCNCCN[C@@]1(C)C[C@H](O[C@H]2[C@H](Oc3c4cc5cc3Oc3ccc(cc3Cl)[C@@H](O)[C@@H](NC(=O)[C@@H](CC(C)C)NC)C(=O)N[C@@H](CC(N)=O)C(=O)N[C@H]5C(=O)N[C@H]3C(=O)N[C@H](C(=O)N[C@H](C(=O)O)c5cc(O)c(CNCCO[C@@H]6O[C@H](CO)[C@@H](O)[C@H](O)[C@H]6NC(C)=O)c(O)c5-c5cc3ccc5O)[C@H](O)c3ccc(c(Cl)c3)O4)O[C@H](CO)[C@@H](O)[C@@H]2O)O[C@@H](C)[C@H]1O`, the figures for the MIC90 against Staphylococcus aureus [1] and with Staphylococcus aureus [2] were 1 µg/mL (≈ 0.524 µM) and 4 µg/mL (≈ 2.1 µM), respectively.
`C#Cc1ccc(CN[C@@]2(C)C[C@H](O[C@H]3[C@H](Oc4c5cc6cc4Oc4ccc(cc4Cl)[C@@H](O)[C@@H](NC(=O)[C@@H](CC(C)C)NC)C(=O)N[C@@H](CC(N)=O)C(=O)N[C@H]6C(=O)N[C@H]4C(=O)N[C@H](C(=O)N[C@H](C(=O)O)c6cc(O)c(CNCCCNC(=O)[C@H](O)[C@@H](O)[C@H](O)[C@H](O)CO)c(O)c6-c6cc4ccc6O)[C@H](O)c4ccc(c(Cl)c4)O5)O[C@H](CO)[C@@H](O)[C@@H]3O)O[C@@H](C)[C@H]2O)cc1`: the MIC90 against Staphylococcus aureus [1] is 4 µg/mL (≈ 2.19 µM); in the test with Staphylococcus aureus [2] it was 8 µg/mL (≈ 4.38 µM).
As for `CCCCCCCCCCNCCN[C@@]1(C)C[C@H](O[C@H]2[C@H](Oc3c4cc5cc3Oc3ccc(cc3Cl)[C@@H](O)[C@@H](NC(=O)[C@@H](CC(C)C)NC)C(=O)N[C@@H](CC(N)=O)C(=O)N[C@H]5C(=O)N[C@H]3C(=O)N[C@H](C(=O)N[C@H](C(=O)O)c5cc(O)c(CNCCCNC(=O)[C@H](O)[C@@H](O)[C@H](O[C@@H]6O[C@H](CO)[C@H](O)[C@H](O)[C@H]6O)[C@H](O)CO)c(O)c5-c5cc3ccc5O)[C@H](O)c3ccc(c(Cl)c3)O4)O[C@H](CO)[C@@H](O)[C@@H]2O)O[C@@H](C)[C@H]1O`, the MIC90 is 0.25 µg/mL (≈ 0.121 µM) against Staphylococcus aureus [1] and 1 µg/mL (≈ 0.486 µM) in the test on Staphylococcus aureus [2].
